# Compounds with a hit are over-represented: about 5.4% of the library has one in this group of screens.
# PostGolgi yeast: phenotypic screen on post-Golgi transport, primary screen; post-Golgi transport phenotypic cell assay; inhibition, % at 10 µM; 0.9% of 98,000 active; AID 739, 2007;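 note: yeast cells grown in 1536-well plates; yeast grown about 18 h at 30C before absorbance read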
# HePTP inh: inhibitors of human HePTP phosphatase, primary screen, biochemical, absorbance, leukemia target. inhibition, % at 20 µM. recombinant HePTP phosphatase activity, OD absorbance. AID 521, 2006. 0.64% of 110,000 active. Tyrosine-protein phosphatase non-receptor type 7 (Homo sapiens), P35236; in the data active = inhibition above about 50%;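 note: plate controls were vehicle for no effect and reference inhibitor for full effect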
# Target sequence (P35236 whole entry, looked up): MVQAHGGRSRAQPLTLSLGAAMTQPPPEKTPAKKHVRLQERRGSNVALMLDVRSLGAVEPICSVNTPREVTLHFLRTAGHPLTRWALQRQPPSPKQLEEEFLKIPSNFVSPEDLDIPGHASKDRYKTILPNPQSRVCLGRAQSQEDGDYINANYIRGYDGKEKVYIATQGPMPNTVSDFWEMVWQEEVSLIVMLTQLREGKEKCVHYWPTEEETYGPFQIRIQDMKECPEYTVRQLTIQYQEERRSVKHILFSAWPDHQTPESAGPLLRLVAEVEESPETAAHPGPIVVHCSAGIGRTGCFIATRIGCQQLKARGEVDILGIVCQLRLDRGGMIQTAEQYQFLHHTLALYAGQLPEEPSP
# tolC growth inh: growth inhibitors of E. coli tolC mutant, primary screen, strain BW25113 ΔtolC::kan, 384-well. AID 573, 2007. 2.2% of 65,000 active. growth inhibition, % at 10 µM (by protocol). OD615;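 active = growth inhibition at or above a cutoff equal to the mean over every tested compound plus 3 SD, cut at about 60% in these data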;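 note: growth measured after 20 h incubation at 37 °C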
#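 signal = optical density read at 615 nm | test system = E. coli ΔtolC::kan strain BW25113 | timing = 20 h compound exposure of bacteria at 37 °C | buffer or medium = LB medium plus 50 µg/mL kanamycin | compound dosing = 10 µM final, single dose | evaluation = % inhibition of E. coli growth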
# PostGolgi ctrl: growth inhibition of yeast control strain, primary screen, counter-screen for post-Golgi transport modulator project | efflux-deficient yeast background strain, growth absorbance A615, 16 h | AID 738, 2007 | inhibition, % at 10 µM | 5% of 98,000 active
# PLAP act: PLAP enzyme activators, biochemical, luminescence, HTS | Alkaline phosphatase, placental type (Homo sapiens), P05187 | purified PLAP enzyme, luminescent substrate read-out; active compounds read high | activation fold at 20 µM | 1.2% of 96,000 active; in the data active = activation fold above about 2
# Ecoli WT expand: growth inhibitors of wild-type E. coli, primary screen, strain BW25113, expanded library, OD600. growth inhibition, % at 100 µM. 0.15% of 98,000 active. OD600 absorbance;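 active = growth inhibition above about 50% at one test dose, limit read from the data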;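 note: growth measured after 20 h incubation at 37 °C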
# Active calls of the source: *; x = no result given. Cut-off read from the data, not from the text of the source, unless noted: active = inhibition above about 30%; inactive = the rest.
SMILES,PostGolgi yeast,HePTP inh,tolC growth inh,PostGolgi ctrl,PLAP act,Ecoli WT expand
C=CCN1C(=O)C(CC(=O)Nc2ccc(C)cc2)SC1=Nc1c(C)n(C)n(-c2ccccc2)c1=O (stereo not given),-2,x,x,3,2.1*,5
O=C(O)[C@H](CO)Nc1ncnc2sc3c(c12)CCC3,3,x,x,1,0.8,5
COc1ccc(N2CCN(C(=O)c3ccc(CS(=O)(=O)c4ccc(OC)cc4)o3)CC2)cc1,0,5,-5,4,1.5,1
COc1ccc(/C=N/NS(=O)(=O)c2ccccc2)cc1OC(=O)c1ccc(C)cc1,5,x,x,6,1.3,-11
Cc1ccc2[nH]c(=O)c(CN(CCN3CCOCC3)C(=O)Nc3ccccc3F)cc2c1,0,-6,-8,46*,x,-5
Oc1c(C(c2ccco2)N2CCN(C(c3ccccc3)c3ccccc3)CC2)sc2ncnn12 (stereo not given),-2,-4,64*,11,2.1*,-4
COc1ccccc1C/C(N)=N/OC(=O)c1cccc(I)c1,x,-2,x,x,x,x
COc1ccc(C(=O)Nc2ccc(S(=O)(=O)NC(C)=O)cc2)cc1,-8,6,-5,36*,0.9,-4
COc1ccc(-c2onc(C)c2-c2ccc(C(=O)OC(C)C)o2)c(O)c1,0,-4,100*,37*,1.3,-3
O=C(O)c1ccc(NC(=O)c2ccc3ccccc3n2)cc1,x,6,x,x,x,x
CCCc1ccc(Oc2c(-c3ccc(O)c(C)c3O)n[nH]c2C)cc1,80*,-6,48,65*,1.8,10
O=C(COc1ccc2ccccc2c1)NNC(=O)Cc1cccc2ccccc12,4,x,x,-3,1,-6
CCN(CC)CCOCCOCCN(CC)CC,x,7,x,x,x,x
O=C(Nc1cnc2ccccc2c1)c1ccncc1,-4,8,-11,15,0.9,-9
Cc1ccc(C(=O)c2c(NC(=O)c3cccnc3)sc3c2CCCC3)cc1,-10,x,x,33*,1.1,-16
COc1ccccc1N1CCN(C(=O)c2cc(-c3ccc(Cl)cc3)on2)CC1,-3,-3,54,40*,1,-5
COc1ccc(Br)cc1/C=C\C(=O)Nc1cc(C(F)(F)F)ccc1Cl,x,-15,x,x,x,x
Cc1ccc(-c2nc(CSCC(=O)NCCCN3CCOCC3)c(C)o2)cc1,7,x,-14,2,1.3,-1
O=C1NC(=S)N/C1=C/c1ccc(-c2cc(C(=O)O)ccc2Cl)o1,x,104*,x,x,x,x
CCc1ccc(S(=O)(=O)c2n[nH]n3c2nc(=O)c2ccccc23)cc1,1,x,20,50*,x,-30
COc1ccc(-c2nc3ccccc3nc2N2CCCCC2)cc1,x,-3,x,x,x,x
Cc1cc(NC(=O)c2cc3ccccc3oc2=O)ccc1NC(=O)c1ccco1,x,-5,x,x,x,x
CC(C)CCn1c(Oc2ccccc2Cl)nc2c1c(=O)n(C)c(=O)n2C,15,x,x,32*,1.2,-9
COc1cccc2c(=O)c3c(cnn3C)n(C)c12,42*,8,34,-6,0.8,12
CC(C)N(Cc1nc(-c2ccc(Cl)cc2)no1)C(=O)c1cccs1,-4,3,68*,27,1,-1
SMILES,PostGolgi yeast,HePTP inh,tolC growth inh,PostGolgi ctrl,PLAP act,Ecoli WT expand
O=C(Cn1nc(Cl)nc1Cl)c1ccc2c(c1)OCCO2,-4,2,-16,7,0.8,61*
O=C(Cc1ccc(Br)cc1)Nc1cc([N+](=O)[O-])ccc1Cl,x,1,x,x,x,x
CCOC(=O)C1=C(C)NC2=C(C(=O)CCC2)C1c1ccc(OCc2cccc(F)c2)c(OC)c1 (stereo not given),x,-11,x,x,x,x
COCCNC(=O)CN1CCC(NC(=O)C(C)(C)C)CC1,37*,x,x,13,1,-5
CCCOC(=O)c1ccc(Oc2c(-c3ccc(OCC)cc3O)n[nH]c2C)cc1,-6,2,26,11,2.2*,13
Cc1ccc(N=Cc2ccc([N+](=O)[O-])s2)c(C)c1,x,9,x,x,x,x
CCN(CC)CCNC(=O)c1cn(CC)c2ccc(S(=O)(=O)N(C)C)cc2c1=O,-3,-8,-3,3,1.1,4
CCc1ccc2oc(-c3cccc(NC(=O)c4ccc(C)c([N+](=O)[O-])c4)c3)nc2c1,x,2,x,x,x,x

# Source: PubChem BioAssay (several laboratories)
